According to ChEMBL document CHEMBL3593187, “Modified quaternary ammonium salts as potential antimalarial agents” (Bioorg Med Chem, 2015):

Key:
[1] = Cytotoxicity against HMEC1 assessed as inhibition of cell proliferation after 72 hrs by MTT assay; settings: Homo sapiens, HMEC-1, 72 h
Procedure, shortened: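 HMEC-1 cells grown in MCDB 131 with 10% fetal calf serum, 10 ng/mL EGF, hydrocortisone, 2 mM glutamine and 20 mM Hepes. Serial compound dilutions, 72 h at 37 °C in 5% CO2, then MTT for 3 h. Formazan dissolved in SDS/DMF lysing buffer (pH 4.7), read at 550 nm (ref 650 nm). IC50 from triplicates, at least three runs.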

Plasmodium falciparum [2] = assay: Antiplasmodial activity against chloroquine-resistant Plasmodium falciparum W2 assessed as inhibition of parasite growth after 72 hrs by parasite lactate dehydrogenase assay; format: functional, organism-based; settings: W2, 72 h
Procedure, shortened: (§1)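 Asynchronous P. falciparum cultures (parasitaemia 1–1.5%, 1% final haematocrit, human type A-positive erythrocytes) in RPMI 1640 with 1% AlbuMaxII, 0.01% hypoxanthine, 20 mM Hepes and 2 mM glutamine. Cultures were exposed to serial dilutions (10 mg/mL stocks in water or DMSO) for 72 h at 37 °C under 1% O2/5% CO2/94% N2. Growth was read as pLDH activity (OD650), and IC50 is the mean ± SD of ≥3 independent experiments in duplicate.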

Plasmodium falciparum [3] = assay: Antiplasmodial activity against chloroquine-sensitive Plasmodium falciparum D10 assessed as inhibition of parasite growth after 72 hrs by parasite lactate dehydrogenase assay; format: functional, organism-based; settings: D10, 72 h; procedure, shortened: as §1
Plasmodium falciparum [4] = assay: Resistance index, ratio of IC50 for chloroquine-resistant Plasmodium falciparum W2 to IC50 for chloroquine-sensitive Plasmodium falciparum D10; format: functional
Procedure, shortened: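 Resistance index is the IC50 against W2 divided by the IC50 against D10. Each IC50 came from a 72 h pLDH growth assay (OD650) on asynchronous cultures at 1% haematocrit and 37 °C, with ≥3 independent experiments in duplicate.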

[5] = Selectivity index, ratio of IC50 for HMEC1 to IC50 for chloroquine-resistant Plasmodium falciparum W2
Procedure, shortened: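 Selectivity index is the IC50 on HMEC-1 divided by the IC50 on W2. HMEC-1 cells were grown in MCDB 131 with 10% FCS, EGF, hydrocortisone and Hepes, then given serial dilutions for 72 h at 37 °C in 5% CO2. MTT was added for 3 h, formazan was dissolved in SDS/DMF lysis buffer at pH 4.7, and absorbance was read at 550/650 nm. Each test was run in triplicate at least three times.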

[6] = Selectivity index, ratio of IC50 for HMEC1 to IC50 for chloroquine-sensitive Plasmodium falciparum D10
Procedure, shortened: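 Ratio of HMEC-1 IC50 (72 h MTT) to D10 IC50. […] Serial dilutions (final DMSO ≤1%), 72 h at 37 °C under 1% O2/5% CO2/94% N2. Growth read as pLDH activity (OD650). Mean of ≥3 experiments in duplicate.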

Structure (SMILES) | IC50 [1] [nM] | IC50 (Plasmodium falciparum [2]) [nM] | IC50 (Plasmodium falciparum [3]) [nM] | Ratio IC50 (Plasmodium falciparum [4]) | Ratio IC50 [5] | Ratio IC50 [6]
C/C=C/C=C/C=C/C[N+](C)(CCCCCCCCCCCCCCCC)Cc1ccccc1 (centres undefined) | 5990 | > 8640 | > 8640 | – | – | –
C/C=C/C=C/C=C/C[N+](C)(C)CCCCCCCCCCCCCCCCCC.[I-] | 16700 | 1530 | 1150 | 1.3 | 10 | 14
C/C=C/C=C/C=C/C(=O)O | – | > 28400 | > 28400 | – | – | –
CCCCCCCCCCCC[N+](C)(C)CCCCCCCC.[Br-] | 8690 | 480 | 190 | 2.5 | 18 | 44
C/C=C/C=C/C=C/C[N+](C)(C)CCCCCCCCCCCC.[I-] | > 20000 | 4710 | 4280 | 1.1 | – | –
C/C=C/C=C/C=C/C[N+](C)(C)CCCCCCCCCCCCCCCC.[I-] | 7070 | 950 | 620 | 1.5 | 7 | 11
C/C=C/C=C/C=C/C[N+](C)(CCCCCCCCCCCCCC)Cc1ccccc1.[I-] (centres undefined) | 23000 | 310 | 220 | 1.4 | 75 | 102
C/C=C/C=C/C=C/C[N+](C)(C)CCCCCCCCCCCCCC.[I-] | 7890 | 530 | 210 | 2.5 | 14 | 36
CCN(CC)CCCC(C)Nc1ccnc2cc(Cl)ccc12 (centres undefined) [CHLOROQUINE] | > 20000 | – | – | – | – | –
C/C=C/C=C/C=C/C[N+](C)(C)CCCCCCCCCCCCC.[I-] | 5630 | 630 | 360 | 1.7 | 8 | 15
C/C=C/C=C/C=C/C[N+](C)(CCCCCCCCCCCC)Cc1ccccc1.[I-] (centres undefined) | 5900 | 330 | 250 | 1.2 | 18 | 23
C/C=C/C=C/C=C/C[N+](C)(CCCCCCCCCCCCC)Cc1ccccc1.[I-] (centres undefined) | 21200 | 520 | 870 | 0.6 | 41 | 24
C/C=C/C=C/C=C/C[N+](C)(CCCCCCCCCCCCCCCCCC)Cc1ccccc1.[I-] (centres undefined) | 7020 | 610 | 450 | 1.3 | 11 | 15
